Data published in ChEMBL document CHEMBL1781903, “Antiprotozoal activity of chloroquinoline based chalcones” (Eur J Med Chem, 2011).
Blank lines part the entries; values can stand above or below the compound they belong to. Calls of active or inactive are those of the source. The rule behind the calls is not given here.

How the values were obtained:
Entamoeba histolytica [1] = experiment: […] activity against Entamoeba histolytica HM-1:IMSS trophozoites after 72 hrs by microdilution method; format: functional, organism-based
How it was run: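 E. histolytica trophozoites in TYIS-33 medium; DMSO stocks (1 mg/mL) twofold serially diluted, 1.7×10^4 amoebae/well, nitrogen-gassed, 37 °C for 72 h. Methanol-fixed, eosin-stained, dye released in 0.1 N NaOH, OD 490 nm. Triplicate per concentration, repeated thrice. % inhibition vs log concentration, IC50 from linear regression; metronidazole as reference.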

MCF7 [2] = experiment: Cytotoxicity against human MCF7 cells after 48 hrs by MTT assay; format: cell-based; conditions: MCF7, 48 h
How it was run: (§1)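 MCF-7 cells grown in DMEM with 10% FCS and penicillin/streptomycin, seeded at 1.2×10^4 cells/well and grown 48 h before treatment. Stocks prepared in 20% (v/v) DMSO and diluted in medium. After 48 h at 37 °C, MTT (5 mg/mL) added for 4 h, formazan dissolved in DMSO, A570 read with 655 nm reference. Viability relative to untreated cells; triplicate.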

Plasmodium falciparum [3] = experiment: Antimicrobial activity against chloroquine-sensitive Plasmodium falciparum 3D7 assessed as inhibition of [3H] hypoxanthine incorporation after 24 hrs by scintillation counting; format: functional, organism-based
How it was run: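 Synchronized ring-stage 3D7 culture at 0.5% parasitemia and 1% haematocrit in supplemented RPMI-1640, exposed to serially diluted DMSO stocks for 24 h. [3H]-hypoxanthine added at 0.5 µCi/well for a further 24 h, then DNA harvested onto filter mats and counted by β-scintillation. IC50 from log sigmoid dose-response curves. At least triplicate; chloroquine and quinine as references.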

Plasmodium falciparum [4] = experiment: Antimicrobial activity against chloroquine-sensitive Plasmodium falciparum 3D7 assessed as inhibition of [3H] hypoxanthine incorporation at 100 uM after 24 hrs by scintillation counting; format: functional
[5] = Toxicity in human RBC assessed as hemolysis at 100 uM after 48 hrs; format: cell-based, Erythrocyte; conditions: red blood cells (RBC), read-out: Activity
How it was run: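 Fresh human red blood cells at 1% haematocrit in culture medium, incubated 48 h with compound at 100 μM, absorbance read at 412 nm. % haemolysis calculated against 0.5% Triton X100 as the 100% control. At least triplicate, mean ± s.d.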

[6] = Inhibition of beta-haematin formation after 24 hrs by microtiter plate assay; format: functional
How it was run: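 Compound mixed with haemin (1 mg/mL in DMSO), water and 0.5 M acetate buffer at pH 4.7, then incubated 24 h. Unreacted haemin removed by three DMSO washes with centrifugation at 1500 g. β-haematin dissolved in 2 M NaOH, diluted twofold, absorbance read at 405 nm. IC50 taken from the data. Chloroquine and quinine as positive controls; at least triplicate.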

[7] = Inhibition of beta-haematin formation at 100 uM after 24 hrs by microtiter plate assay; format: functional
Plasmodium falciparum [8] = experiment: Inhibition of Plasmodium falciparum cysteine protease
Plasmodium falciparum [9] = experiment: Inhibition of Plasmodium falciparum falcipain
[10] = system: Radical scavenging activity; experiment: Antioxidant activity assessed as DPPH radical scavenging activity at 80 uM after 30 mins; format: functional
How it was run: (§2)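 Compounds added to DPPH• in methanol, kept in the dark at room temperature for 30 min, absorbance read at 540 nm. Scavenging given as % decrease in absorbance relative to a drug-free DPPH• control, with a MeOH/DMSO background control. Ascorbic acid as comparator; triplicate.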

Plasmodium falciparum [11] = experiment: Antimicrobial activity against chloroquine-resistant Plasmodium falciparum FCB1; format: functional, organism-based; conditions: FcB1/Columbia
[12] = system: Radical scavenging activity; experiment: Antioxidant activity assessed as DPPH radical scavenging activity after 30 mins; format: functional; how it was run: as §2
Entamoeba histolytica [13] = experiment: Ratio of metronidazole IC50 to compound IC50 for Entamoeba histolytica HM-1:IMSS trophozoites; format: functional
[14] = Cytotoxicity against human MCF7 cells assessed as cell growth inhibition at 50 uM after 48 hrs by MTT assay; format: cell-based; conditions: read-out: GI; how it was run: as §1
[15] = Cytotoxicity against human MCF7 cells assessed as cell growth inhibition at 100 uM after 48 hrs by MTT assay; format: cell-based; conditions: read-out: GI; how it was run: as §1
MCF7 [16] = experiment: Cytotoxicity against human MCF7 cells assessed as cell growth inhibition after 48 hrs by MTT assay; format: cell-based; conditions: mcf7, 48 h; how it was run: as §1

SMILES: Cc1ccc2nc(Cl)c(/C=C/C(=O)c3cccc(Br)c3)cc2c1
IC50 (Entamoeba histolytica [1]): 1.03 µM
IC50 (MCF7 [2]): > 100 µM
IC50 (Plasmodium falciparum [3]): 50.1 µM
hemolysis at 48 h, 100 µM [5]: 1.68%
IC50 [6]: > 100 µM
inhibition [7]: 14.9%
inhibition (Plasmodium falciparum [8]): inactive
inhibition (Plasmodium falciparum [9]): inactive

SMILES: C=C[C@H]1C[N@@]2CC[C@H]1C[C@H]2[C@H](O)c1ccnc2ccc(OC)cc12 [QUININE]
hemolysis at 48 h, 100 µM [5]: 1.22%

SMILES: CCN(CC)CCCC(C)Nc1ccnc2cc(Cl)ccc12 (configuration not stated) [CHLOROQUINE]
hemolysis at 48 h, 100 µM [5]: 0.72%
IC50 [6]: 25 µM
Activity [10]: 4.06%

SMILES: C/C(=C\c1cc2ccc(C)cc2nc1Cl)C(=O)c1cccc(Cl)c1
IC50 (Entamoeba histolytica [1]): 7.03 µM
IC50 (Plasmodium falciparum [3]): 50.4 µM
hemolysis at 48 h, 100 µM [5]: 1.44%
IC50 [6]: > 100 µM
inhibition [7]: 5.64%
Activity [10]: 0.78%
inhibition (Plasmodium falciparum [8]): inactive
inhibition (Plasmodium falciparum [9]): inactive

SMILES: Cc1ccc2cc(/C=C/C(=O)c3ccc(Cl)cc3)c(Cl)nc2c1
IC50 (Entamoeba histolytica [1]): 6.91 µM
IC50 (Plasmodium falciparum [11]): > 200 µM
inhibition (Plasmodium falciparum [8]): inactive
inhibition (Plasmodium falciparum [9]): inactive

SMILES: O=C(/C=C/c1cc2ccccc2nc1Cl)c1ccccn1
IC50 (Entamoeba histolytica [1]): 5.3 µM
IC50 (Plasmodium falciparum [3]): 32 µM
hemolysis at 48 h, 100 µM [5]: 1.1%
IC50 [6]: > 100 µM
inhibition [7]: 12.3%
inhibition (Plasmodium falciparum [8]): inactive
inhibition (Plasmodium falciparum [9]): inactive

SMILES: C=C[C@H]1CN2CC[C@H]1C[C@H]2[C@H](O)c1ccnc2ccc(OC)cc12 [QUININE]
IC50 (Plasmodium falciparum [3]): 0.14 µM
IC50 [6]: 65.8 µM
Activity [10]: 2.65%

SMILES: Cc1ccc2cc(/C=C/C(=O)c3ccccn3)c(Cl)nc2c1
IC50 (Entamoeba histolytica [1]): 0.05 µM
IC50 (MCF7 [2]): 75.7 µM
IC50 (Plasmodium falciparum [3]): 31.3 µM
hemolysis at 48 h, 100 µM [5]: 0.47%
IC50 [6]: > 100 µM
inhibition [7]: 15%
Ratio IC50 (Entamoeba histolytica [13]): 29.2
inhibition (Plasmodium falciparum [8]): inactive
inhibition (Plasmodium falciparum [9]): inactive
inhibition at 48 h, 50 µM [14]: 36%
inhibition at 48 h, 100 µM [15]: 66%
Activity (MCF7 [16]): Dose-dependent effect

SMILES: C/C(=C\c1cc2ccc(C)cc2nc1Cl)C(=O)c1cccc(Br)c1
IC50 (Entamoeba histolytica [1]): 0.09 µM
IC50 (MCF7 [2]): > 100 µM
IC50 (Plasmodium falciparum [3]): 47.1 µM
hemolysis at 48 h, 100 µM [5]: 1.04%
IC50 [6]: > 100 µM
inhibition [7]: 10.5%
Activity [10]: 2.27%
Ratio IC50 (Entamoeba histolytica [13]): 16
inhibition (Plasmodium falciparum [8]): inactive
inhibition (Plasmodium falciparum [9]): inactive

SMILES: O=C(/C=C/c1cc2ccccc2nc1Cl)c1ccc(Cl)cc1
IC50 (Entamoeba histolytica [1]): 0.05 µM
IC50 (MCF7 [2]): > 100 µM
IC50 (Plasmodium falciparum [3]): 39.2 µM
hemolysis at 48 h, 100 µM [5]: 1.74%
IC50 [6]: > 100 µM
inhibition [7]: 19.5%
Activity [10]: 3.69%
Ratio IC50 (Entamoeba histolytica [13]): 29.2
IC50 (Plasmodium falciparum [11]): > 200 µM
inhibition (Plasmodium falciparum [8]): inactive
inhibition (Plasmodium falciparum [9]): inactive

Continued, in another order:

IC50 (Entamoeba histolytica [1]): 0.06 µM
IC50 (Plasmodium falciparum [3]): > 100 µM
inhibition (Plasmodium falciparum [8]): inactive
inhibition (Plasmodium falciparum [9]): inactive
SMILES: C/C(=C\c1cc2cc(C)ccc2nc1Cl)C(=O)c1cccc(Cl)c1
IC50 (MCF7 [2]): > 100 µM
inhibition at 100 µM (Plasmodium falciparum [4]): 8.74%
hemolysis at 48 h, 100 µM [5]: 1.24%
IC50 [6]: > 100 µM
inhibition [7]: 14.4%

IC50 (Entamoeba histolytica [1]): 3.45 µM
IC50 (Plasmodium falciparum [3]): > 100 µM
inhibition (Plasmodium falciparum [8]): inactive
inhibition (Plasmodium falciparum [9]): inactive
SMILES: O=C(/C=C/c1cc2ccccc2nc1Cl)c1cccc(Br)c1
inhibition at 100 µM (Plasmodium falciparum [4]): 61.2%
hemolysis at 48 h, 100 µM [5]: 1.38%
IC50 [6]: > 100 µM
inhibition [7]: 16%

IC50 (Entamoeba histolytica [1]): 3.38 µM
IC50 (Plasmodium falciparum [3]): 44.6 µM
inhibition (Plasmodium falciparum [8]): inactive
inhibition (Plasmodium falciparum [9]): inactive
SMILES: O=C(/C=C/c1cc2ccccc2nc1Cl)c1ccc(Br)cc1
hemolysis at 48 h, 100 µM [5]: 2.2%
IC50 [6]: > 100 µM
inhibition [7]: 13.6%

IC50 (Entamoeba histolytica [1]): 1.46 µM
SMILES: Cc1ncc([N+](=O)[O-])n1CCO [METRONIDAZOLE]
IC50 (MCF7 [2]): > 100 µM

IC50 (Entamoeba histolytica [1]): 3.65 µM
IC50 (Plasmodium falciparum [3]): > 100 µM
inhibition (Plasmodium falciparum [8]): inactive
inhibition (Plasmodium falciparum [9]): inactive
SMILES: C/C(=C\c1cc2ccccc2nc1Cl)C(=O)c1cccc(Br)c1
inhibition at 100 µM (Plasmodium falciparum [4]): 34.3%
hemolysis at 48 h, 100 µM [5]: 2.17%
IC50 [6]: > 100 µM
inhibition [7]: 9.35%
Activity [10]: 1.43%

IC50 [12]: 20.1 µM
SMILES: O=C1O[C@H]([C@@H](O)CO)C(O)=C1O [ASCORBIC ACID]

IC50 (Entamoeba histolytica [1]): 7.53 µM
IC50 (Plasmodium falciparum [3]): 59.7 µM
inhibition (Plasmodium falciparum [8]): inactive
inhibition (Plasmodium falciparum [9]): inactive
SMILES: Cc1ccc2cc(/C=C/C(=O)c3cccc(Br)c3)c(Cl)nc2c1
hemolysis at 48 h, 100 µM [5]: 1.09%
IC50 [6]: > 100 µM
inhibition [7]: 27.5%

IC50 (Entamoeba histolytica [1]): 1.45 µM
IC50 (Plasmodium falciparum [3]): 31.5 µM
inhibition (Plasmodium falciparum [8]): inactive
inhibition (Plasmodium falciparum [9]): inactive
SMILES: Cc1ccc2nc(Cl)c(/C=C/C(=O)c3ccccn3)cc2c1
hemolysis at 48 h, 100 µM [5]: 1.55%
IC50 [6]: > 100 µM
inhibition [7]: 11.5%

IC50 (Entamoeba histolytica [1]): 4.09 µM
IC50 (Plasmodium falciparum [3]): 74.8 µM
inhibition (Plasmodium falciparum [8]): inactive
inhibition (Plasmodium falciparum [9]): inactive
SMILES: Cc1ccc2nc(Cl)c(/C=C/C(=O)c3ccc(Br)cc3)cc2c1
hemolysis at 48 h, 100 µM [5]: 1.4%
IC50 [6]: > 100 µM
inhibition [7]: 55.4%

IC50 (Entamoeba histolytica [1]): 2.79 µM
IC50 (Plasmodium falciparum [3]): > 100 µM
inhibition (Plasmodium falciparum [8]): inactive
inhibition (Plasmodium falciparum [9]): inactive
SMILES: C/C(=C\c1cc2cc(C)ccc2nc1Cl)C(=O)c1cccc(Br)c1
inhibition at 100 µM (Plasmodium falciparum [4]): 51.1%
hemolysis at 48 h, 100 µM [5]: 1.53%
IC50 [6]: > 100 µM
inhibition [7]: 13.3%
